Among the data in ChEMBL document CHEMBL1126765, “Analogues of capsaicin with agonist activity as novel analgesic agents; structure-activity studies. 1. The aromatic "A-region"” (J Med Chem, 1993) are EC50, pKa and ED50 values, retold here.

For orientation: EC50 means the concentration at which the effect is half-maximal. In general, pKa refers to the pH at which an ionisable group is half protonated. Low readings indicate a stronger acid or weaker base, high ones a weaker acid or stronger base. The term ED50 denotes the dose at which the effect has come halfway, by size or by number of responders. Read a low ED50 as greater potency.

Data set [1] is filed under the species Rattus norvegicus. Description: In vitro effective concentration for [Ca2+] uptake and accumulation of [Ca2+] in neonatal rat cultured spinal sensory neurons. The data set is classed as functional. Put shortly:
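Newborn rat DRG neurones dissociated with collagenase then 2.5 mg/mL trypsin at 37 °C, plated with 1 μg/mL NGF, 10^-4 M cytosine arabinoside for 48 h; used at 3-7 days. Cells washed in Ca-free HEPES BSS pH 7.4, then given compound plus 10 μCi/mL 45Ca2+ with 1% DMSO for 10 min at room temperature. SDS-extracted, scintillation counted. Sigmoidal fit; ≥6 replicates, ≥2 experiments; mean ± SEM.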

A short description of data set [2]: Acid dissociation constant was determined. The data set is classed as ADME.
The species entered for data set [3] is Cavia porcellus. Description: In vitro contraction in guinea pig ileum equivalent to 50% capsaicin response. In kind it is functional. The method in brief:
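Male Dunkin-Hartley guinea pig ileum segments in Tyrode's solution at 37 °C, gassed 95% O2/5% CO2, isometric recording, 1 h equilibration under 0.5 g tension. […] doses given at 1 h intervals with frequent washes. Contraction amplitude expressed as % of maximal capsaicin response; EC50 = concentration giving 50% of that response; mean ± SEM from at least four tissues.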

Data set [4] has as its system Mus musculus. Kind of data set: In vivo analgesic activity, mouse tail flick latency in antinociceptive assay. The data set is classed as functional. Put shortly:
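Female CD-1 mice, about 20 g, fasted overnight. Drug or vehicle given s.c. into the back of the neck, 10 per group. Tail flick latency to a focused light beam measured 1 h later at 3.5 cm from the tip, 30 s cutoff. % analgesia = (drug − vehicle latency)/(30 s − vehicle latency); ED50 = dose giving 50% analgesia. Mann-Whitney U or Dunnett's test.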
(In general: Thermal pain tests record how soon the animal reacts.)

Bounds are passed on as bounds.

In the case of `CCCCCCCCC(=O)NCc1cc(=O)c(O)co1`, the EC50 in data set [1] is over 100 µM.

For the compound `CCCCCCCCC(=O)NCc1ccc2[nH]ccc2c1`, in data set [1], the concentration for a half-maximal effect (EC50) is over 100 µM.

In data set [1], `CCCCCCCCNC(=O)Cc1ccc(OC)c(C)c1` came in with an EC50 of over 100 µM.

As to `CCCCCCCCC(=O)NCc1cc(OC)c(OC)c(OC)c1`, the EC50 in data set [1] is over 100 µM.

The compound `CCCCCCCCNC(=O)Cc1cc(OC)c(O)c(OC)c1` showed an EC50 in data set [1] of over 100 µM.

In data set [1], `CCCCCCCCC(=O)NCc1ccc(O)c(O)c1O` gave an EC50 of 7.64 µM.

For `CCCCCCCCC(=O)NCc1ccnc(OC)c1`, the EC50 in data set [1] worked out at 31.5 µM.

In data set [1], `CCCCCCCCNC(=O)Cc1ccc(OC)c(O)c1` came in with an EC50 of 1.82 µM.

In turn, `CCCCCCCCNC(=O)Cc1ccc2ncccc2c1` had a 50% effective concentration (EC50) in data set [1] of over 100 µM.

Compound `CCCCCCCCC(=O)NCc1ccc(N)c(OC)c1` registered an EC50 in data set [1] of over 10 µM.

The compound `CCCCCCCCNC(=O)Cc1ccc2c(c1)OCO2` had an EC50 in data set [1] of over 100 µM.

As to `CCCCCCCCNC(=O)Cc1ccc(O)c(Cl)c1`, the pKa in data set [2] came out at 9. The figures for the 50% effective concentration (EC50) in data set [3] and in data set [1] were 0.68 µM and 0.26 µM, respectively. In addition, the median effective dose (ED50) in data set [4] was over 50 µmol/kg.

`CCCCCCCCNC(=O)Cc1ccc(O)c([N+](=O)[O-])c1`: the pKa in data set [2] is 7.7. For the same compound, the EC50 was determined as 2.78 µM in data set [3] and 1.04 µM in data set [1]. In data set [4], this compound returned an ED50 of over 50 µmol/kg.

Compound `CCCCCCCCC(=O)NCc1ccncc1` displayed an EC50 in data set [1] of 28 µM.

As to `CCCCCCCCC(=O)NCc1cc[n+]([O-])cc1`, the EC50 in data set [1] is over 100 µM.

Regarding `CCCCCCCCC(=O)NCc1ccc([N+](=O)[O-])c(OC)c1`, the EC50 in data set [1] turned out to be 7.91 µM.

In data set [2], `CCCCCCCCNC(=O)Cc1ccc(O)c(OCC)c1` returned a pKa of 10.4. For the same compound, the EC50 in data set [3] is 4.96 µM; in data set [1], 4.34 µM. In data set [4], this compound yielded an ED50 of over 50 µmol/kg.

In the case of `CCCCCCCCC(=O)NCc1ccc(C(=O)O)cc1`, the concentration giving a half-maximal response (EC50) in data set [1] was over 100 µM.

In data set [1], `CCCCCCCCNC(=O)Cc1ccc(O)c2c1OCCO2` gave an EC50 of over 100 µM.

In data set [1], `CCCCCCCCC(=O)NCc1cc(O)cc(OC)c1` came in with an EC50 of over 100 µM.

`CCCCCCCCC(=O)NCc1cccc(OC)c1` showed an EC50 in data set [1] of over 100 µM.

Turning to `CCCCCCCCC(=O)NCc1ccc(O)cc1OC`, the half-maximal effective concentration (EC50) in data set [1] is over 100 µM.

With `CCCCCCCCNC(=O)Cc1ccc(O)c(OC)c1`, the pKa in data set [2] was determined as 9.9. In addition, the EC50 in data set [3] stood at 0.33 µM; in data set [1], 0.3 µM. This compound showed an ED50 in data set [4] of 9.2 µmol/kg.

In turn, `CCCCCCCCNC(=O)Cc1ccc(O)c(OC)c1OC` gave an EC50 in data set [1] of over 100 µM.

`CCCCCCCCC(=O)NCc1ccc(S)c(OC)c1` displayed an EC50 in data set [1] of over 100 µM.

Compound `CCCCCCCCNC(=O)Cc1cccc(OC)c1` returned a concentration giving a half-maximal response (EC50) in data set [1] of over 100 µM.

For `CCCCCCCCNC(=O)Cc1ccc(O)c(C)c1`, in data set [2], the pKa came out at 10.6. In addition, in data set [1], the EC50 is over 100 µM.

`CCCCCCCCC(=O)NCc1ccc(OC)cc1`: the 50% effective concentration (EC50) in data set [3] is 22.2 µM; in data set [1], over 100 µM. In data set [4], this compound had an ED50 of over 50 µmol/kg.

In data set [1], `CCCCCCCCC(=O)NCc1ccccc1OC` displayed an EC50 of over 100 µM.

For the compound `CCCCCCCCC(=O)NCc1cccnc1`, the EC50 in data set [1] is over 100 µM.

As for `CCCCCCCCC(=O)NCc1ccc(OC)c(OC)c1`, the EC50 in data set [3] is 1.15 µM; in data set [1], 6.41 µM. In data set [4], this compound gave an ED50 of over 50 µmol/kg.

In the case of `CCCCCCCCC(=O)NCc1cc(OC)c(O)cc1OC`, the EC50 in data set [1] is over 100 µM.

As for `CCCCCCCCNC(=O)Cc1ccc(O)c(O)c1`, in data set [2], the pKa came out at 9.2. The figures for the EC50 in data set [3] and in data set [1] were 0.33 µM and 0.41 µM, respectively. In data set [4], the ED50 turned out to be 50 µmol/kg.

Turning to `CCCCCCCCNC(=O)Cc1ccc(O)c(NC(C)=O)c1`, the pKa in data set [2] was 9.7. In data set [1], the EC50 is over 100 µM.

Turning to `CCCCCCCCNC(=O)Cc1ccc(O)c(N)c1`, in data set [2], the pKa was 10. This compound also returned an EC50 in data set [1] of over 100 µM.

In data set [2], `CCCCCCCCNC(=O)Cc1ccc(O)cc1` gave a pKa of 10.2. Also, the EC50 in data set [3] is 2.75 µM; in data set [1] it was 6.5 µM. The same compound yielded an ED50 in data set [4] of over 50 µmol/kg.

Turning to `CCCCCCCCC(=O)NCc1ccc(O)c(O)c1`, the EC50 in data set [3] was found to be 0.22 µM; in data set [1], 0.63 µM. The compound also showed an ED50 in data set [4] of 20 µmol/kg.

In the case of `CCCCCCCCC(=O)NCc1cccc(O)c1`, in data set [1], the EC50 is over 100 µM.

The compound `CCCCCCCCC(=O)NCc1ccc2c(c1)OCO2` gave an EC50 in data set [1] of over 100 µM.

Take `COc1cc(CNC(=O)CCCC/C=C/C(C)C)ccc1O` [CAPSAICIN]: the EC50 in data set [3] stood at 0.26 µM; in data set [1] it was 0.3 µM. In data set [4], this compound registered an ED50 of 15 µmol/kg.

In data set [1], `CCCCCCCCC(=O)NCc1ccccc1` [NONANOIC ACID BENZYLAMIDE] came in with an EC50 of over 100 µM.

Take `CCCCCCCCC(=O)NCc1ccc(O)c(OC)c1` [NONIVAMIDE]: the figures for the EC50 in data set [3] and in data set [1] were 0.4 µM and 0.55 µM, respectively. This compound showed a 50% effective dose (ED50) in data set [4] of 5 µmol/kg.
